Data as given in ChEMBL document CHEMBL1177649, “Synthesis and structure-affinity relationships of novel small molecule natural product derivatives capable of discriminating between serotonin 5-HT1A, 5-HT2A, 5-HT2C receptor subtypes” (Bioorg Med Chem, 2010).

Columns and labels:
Format in all cases: cell-based
[1] = molecular target: T1, 5-hydroxytryptamine receptor 1A (Homo sapiens) (UniProt P08908); experiment: Displacement of [3H]MPPF from human cloned 5HT1A receptor expressed in HEK293 cells at 3 uM after 90 mins by liquid scintillation counting
T1 sequence (whole entry): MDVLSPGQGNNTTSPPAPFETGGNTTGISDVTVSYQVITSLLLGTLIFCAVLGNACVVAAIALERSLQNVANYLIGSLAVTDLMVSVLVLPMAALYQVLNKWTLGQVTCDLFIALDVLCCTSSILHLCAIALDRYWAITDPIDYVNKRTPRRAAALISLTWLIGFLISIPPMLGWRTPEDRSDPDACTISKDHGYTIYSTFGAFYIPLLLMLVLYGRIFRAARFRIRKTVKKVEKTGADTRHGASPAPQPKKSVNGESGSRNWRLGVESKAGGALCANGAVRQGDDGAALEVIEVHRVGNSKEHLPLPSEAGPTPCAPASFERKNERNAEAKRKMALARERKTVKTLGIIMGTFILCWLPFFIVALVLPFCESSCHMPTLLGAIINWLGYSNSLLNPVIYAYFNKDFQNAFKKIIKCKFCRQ
Outline: (§1)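 Crude membranes from HEK293 cells stably expressing the receptor (G418 selection) in 50 mM Tris, pH 7.4. Radioligand targeted at ~500 pM. Compound added from a 3 mM DMSO stock diluted 1:1000. Nonspecific binding defined with 5 μM NAN-190 (5-HT1A) or 5 μM mianserin (5-HT2C). Incubated ≥90 min at 25°C, then filtered through PEI-soaked GF/C filters. Percent displacement of specific binding; triplicates, 3–4 experiments.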

[2] = molecular target: T2, 5-hydroxytryptamine receptor 2A (Homo sapiens, UniProt P28223); experiment: Displacement of [3H]methylspiperone from human cloned 5HT2A receptor expressed in HEK293 cells at 3 uM after 90 mins by liquid scintillation counting
T2 sequence (P28223 whole entry): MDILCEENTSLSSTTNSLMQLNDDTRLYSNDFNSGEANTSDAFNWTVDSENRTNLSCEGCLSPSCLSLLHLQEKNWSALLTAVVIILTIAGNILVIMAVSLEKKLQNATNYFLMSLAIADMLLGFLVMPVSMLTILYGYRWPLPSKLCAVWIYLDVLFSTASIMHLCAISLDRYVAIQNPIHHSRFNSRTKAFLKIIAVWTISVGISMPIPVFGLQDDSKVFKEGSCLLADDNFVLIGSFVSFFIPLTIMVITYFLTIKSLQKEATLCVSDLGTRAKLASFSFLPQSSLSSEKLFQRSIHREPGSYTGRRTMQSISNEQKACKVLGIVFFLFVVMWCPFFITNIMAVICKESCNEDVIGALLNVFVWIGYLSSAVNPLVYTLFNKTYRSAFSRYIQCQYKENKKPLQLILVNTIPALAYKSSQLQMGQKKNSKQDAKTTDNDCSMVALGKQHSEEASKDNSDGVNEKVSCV
Outline: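 Crude membranes from HEK293 cells stably expressing the receptor (calcium phosphate transfection, G418-selected clones), in 50 mM Tris pH 7.4. Single-point screen: 3 mM DMSO stock diluted 1:1000. Radioligand targeted at about 500 pM, nonspecific binding defined by 5 μM mianserin. Incubated at least 90 min at 25°C, then filtered on PEI-soaked GF/C filters and washed cold. Percent specific displacement, triplicates, 3–4 experiments.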

[3] = molecular target: T3, 5-hydroxytryptamine receptor 2C (Homo sapiens) (UniProt P28335); experiment: Displacement of [3H]mesulergine from human cloned 5HT2C receptor expressed in HEK293 cells at 3 uM after 90 mins by liquid scintillation counting; outline: as §1
T3 sequence (whole entry): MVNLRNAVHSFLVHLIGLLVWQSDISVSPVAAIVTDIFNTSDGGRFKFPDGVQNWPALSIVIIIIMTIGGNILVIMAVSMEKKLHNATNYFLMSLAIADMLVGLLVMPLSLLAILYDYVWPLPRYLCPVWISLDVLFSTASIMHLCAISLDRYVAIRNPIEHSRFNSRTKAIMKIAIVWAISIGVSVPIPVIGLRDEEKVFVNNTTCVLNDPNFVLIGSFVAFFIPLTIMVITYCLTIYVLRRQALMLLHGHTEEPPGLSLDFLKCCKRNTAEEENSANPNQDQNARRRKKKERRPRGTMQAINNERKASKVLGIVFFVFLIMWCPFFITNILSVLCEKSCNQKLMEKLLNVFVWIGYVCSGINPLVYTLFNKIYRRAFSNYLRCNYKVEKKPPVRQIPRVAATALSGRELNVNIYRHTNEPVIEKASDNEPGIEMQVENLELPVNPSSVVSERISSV

[4] = molecular target: T2, 5-hydroxytryptamine receptor 2A; experiment: Displacement of [3H]methylspiperone from human cloned 5HT2A receptor expressed in HEK293 cells after 90 mins by liquid scintillation counting
Outline: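 Nonspecific binding defined with 5 μM mianserin. Compounds in DMSO or DMSO:0.01 N HCl, non-aqueous solvent ≤1:300. Incubated ≥90 min at 25°C, then filtered. Ki from IC50 by Cheng-Prusoff, with the curve bottom fixed at zero for partial displacement. Geometric mean ± SD of 3–4 experiments in triplicate.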

[5] = molecular target: T4, 5-hydroxytryptamine receptor 2C (Homo sapiens, UniProt P28335); experiment: Displacement of [3H]mesulergine from human cloned 5HT2C receptor expressed in HEK293 cells after 90 mins by liquid scintillation counting
T4 sequence (P28335 whole entry): T3 sequence (whole entry)

Row | SMILES | Activity [1] [%] | Activity [2] [%] | Activity [3] [%] | Ki [4] [nM] | Ki [5] [nM]
1 | CN1C(=N)N(C)/C(=C/c2c[nH]c3ccc(Cl)cc23)C1=O | 9 | 22 | 43 | – | –
2 | Cc1ncccc1Oc1ccc(NC(=O)N2CCc3cc(Br)ccc32)cn1 | – | – | – | 3980 | 3.2
3 | CN1C(=N)NC(=O)/C1=C\c1c[nH]c2cc(Cl)ccc12 | 1 | 0 | 0 | – | –
4 | CN1C(=N)N(C)/C(=C/c2c[nH]c3cc(Cl)c(Cl)cc23)C1=O | 0 | 12 | 79 | – | 46
5 | CCN1C(=N)N(C)/C(=C\c2c[nH]c3ccc(I)cc23)C1=O | 15 | 35 | 46 | – | –
6 | CN1C(=N)N(C)/C(=C/c2c[nH]c3cc(F)ccc23)C1=O | 2 | 79 | 0 | 235 | –
7 | CN1C(=N)N(C)/C(=C/c2c[nH]c3cc(Cl)ccc23)C1=O | 3 | 0 | 49 | – | 166
8 | CN1C(=N)NC(=O)/C1=C\c1c[nH]c2ccc(F)cc12 | 0 | 0 | 19 | – | –
9 | CCN1C(=N)N(C)/C(=C\c2c[nH]c3ccc(Br)cc23)C1=O | 0 | 9 | 18 | – | –
10 | CN1C(=N)NC(=O)/C1=C\c1c[nH]c2ccc(Cl)cc12 | 9 | 9 | 0 | – | –
11 | O=C(Nc1cccnc1)N1CCc2cc(I)c(Cl)cc21 | – | – | – | – | 3.2
12 | CN1C(=N)N(C)/C(=C/c2c[nH]c3ccc(F)cc23)C1=O | 4 | 10 | 0 | – | –
13 | Cc1ncccc1Oc1ccc(NC(=O)N2CCc3cc(I)ccc32)cn1 | – | – | – | – | 3.2
14 | CN1C(=N)NC(=O)/C1=C\c1c[nH]c2ccc(Br)cc12 | 6 | 0 | 0 | – | –
15 | Cc1cc2c(cc1I)N(C(=O)Nc1cccnc1)CC2 | – | – | – | – | 3.2
16 | CN1C(=N)NC(=O)/C1=C\c1c[nH]c2ccccc12 | 0 | 0 | 6 | – | –
17 | O=C(Nc1cccnc1)N1CCc2ccccc21 | – | – | – | > 10000 | –
18 | CN1C(=N)NC(=O)/C1=C\c1c[nH]c2cc(Cl)c(Cl)cc12 | 4 | 0 | 10 | – | –
19 | CN1C(=N)NC(=O)/C1=C\c1c[nH]c2cc(F)ccc12 | 0 | 6 | 1 | – | –
20 | CN1C(=N)N(C)/C(=C/c2c[nH]c3ccc(Br)cc23)C1=O | 18 | 37 | 64 | – | –
21 | CN1C(=N)N(C)/C(=C/c2c[nH]c3cc(Br)ccc23)C1=O | – | – | – | – | 2200
22 | CCN1C(=N)N(C)/C(=C/c2c[nH]c3cc(Br)ccc23)C1=O | 0 | 0 | 49 | – | –
